This is an account of results in ChEMBL document CHEMBL4513216, “Probing the Open Global Health Chemical Diversity Library for Multistage-Active Starting Points for Next-Generation Antimalarials” (ACS Infect Dis, 2020).

The data set can be described thus: Toxicity liver stage against HepG2, at 10uM. Format: cell-based. Also noted: test concentration 10 uM, cell line HepG2-A16-CD81EGFP. The following applies: human, HepG2-A16-CD81EGFP cells; read-out: INHIBITION
The procedure, abridged: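 Uninfected HepG2-A16-CD81EGFP cells, 3 × 10^3 per well, 1536-well, plated on prespotted compound at 10 μM final, parasite-free screening media added to match infected plates; puromycin 10 μM positive, DMSO 0.5% negative; run in parallel with 48 h PbLuc assay at 37 °C, 5% CO2; viability by CellTiter-Glo luminescence, normalized to controls.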
Consider `CN(C)c1cc(C(F)(F)F)nc(N2CCCC2c2ccccn2)n1` (centres undefined), for which the cytotoxicity at 10 µM stood at 5.36%.
To `COc1ccccc1C(NC(=O)CN(C)C(C)C)c1noc(C)n1` (centres undefined) belongs -3.21%; to `COc1ccc(CN2CCN(Cc3nccn3C)C(C)C2)cc1F` (centres undefined), 2.42%; to `CCOCCNC1(c2ccc(Cl)cc2)CCOCC1`, -3.75%.
For `Cc1[nH]ccc1C(=O)NC1CCC(N2C(=O)CCC2=O)CC1` (centres undefined), the cytotoxicity at 10 µM was -3.81%.
The figure for `NC(=O)CN1CCC(NC2CSCCc3ccccc32)CC1` (centres undefined) is -3.21%; for `O=C(CCc1ccccc1Br)NCC(=O)NCc1ccccc1` it is 0.988%.
For `O=C(c1ccn(-c2cccc(F)c2)n1)N1CCN(CC2CC2)CC1`, the cytotoxicity at 10 µM was -7.54%.
Take `O=C(NCCc1cccs1)NC1CCN(c2ncccn2)CC1`: the cytotoxicity at 10 µM is -141%.
The figure for `COCCn1ccc(NC(=O)Nc2ccc(C)cc2)n1` is 2.19%.
`CCOc1ccc(N2CCC(C(O)c3ccccc3)CC2)nn1` (centres undefined): the cytotoxicity at 10 µM is -2.2%.
The figure for `Cc1cc(C(=O)Nc2cccn(Cc3ccccc3)c2=O)no1` is -1.55%; for `COCCNC(=O)c1nn(-c2cccc(C(C)C)c2)cc1O` it is -2.35%; for `COc1ccc(Br)cc1CCC(=O)N1CCC(O)CC1` it is -1.96%.
The figure for `O=C1CCC2(CCCN(C(=O)c3ncc[nH]3)C2)CN1CCc1c[nH]cn1` (centres undefined) is -2.47%; for `O=C(C1CCCC1)N1CCN(Cc2ccncc2)[C@@H]2CS(=O)(=O)C[C@@H]21` it is -1.79%.
The figure for `COc1ccccc1[C@@H]1CN(C(=O)Cc2csc(C)n2)C[C@H]1C(=O)O` is -8.25%; for `CCN1CCN(C[C@@H]2CN(c3ncc(Cl)cc3F)C[C@@H]2CO)CC1` it is -7.06%; for `CCN(CCO)C(=O)C1CCC(=O)N(Cc2cccc(OC)c2)C1` (centres undefined) it is -9.49%.
As to `COc1ccccc1OCCCN1C(=O)CCNC1=O`, the cytotoxicity at 10 µM is -3.7%.
As for `COCC(c1ccccn1)N(C)C(=O)c1cc(-c2ccccc2O)n[nH]1` (centres undefined), the cytotoxicity at 10 µM is -1.84%.
The figure for `CCn1c(N)nc2cc(C(=O)NCCNc3ncccc3C)cnc21` is -5.98%; for `CN(C)C(=O)CN1CCN(c2ncccn2)[C@@H]2CS(=O)(=O)C[C@@H]21` it is -3.01%.
For `CCOCCNc1nc(-c2ccncc2)nc2c1CCNCC2`, the cytotoxicity at 10 µM is -136%.
To `CCO[C@H]1CN(C)C[C@@H]1NC(=O)c1c[nH]nc1C1CCCCC1` belongs -5.56%; to `CCC1=NOC(CNCc2cnc(-c3ccccc3C)s2)C1` (centres undefined), -5.92%; to `CCc1ccc2nc(C)cc(C(=O)NC3CCCCNC3=O)c2c1` (centres undefined), -8.48%.
The figure for `Nc1cccc(-c2cccc3ccnn23)n1` is -5.74%; for `N#Cc1cccnc1N1CCCC(CO)(Cc2cccc(Cl)c2)C1` (centres undefined) it is 6.29%.
The figure for `CN(Cc1nccn1C)c1ccc(-c2nccn2C)nn1` is -6.45%; for `CN(C)C[C@@H]1CN(C2CCN(c3ccc(Cl)cc3)CC2)C[C@@H]1CO` it is -9.14%.
For the compound `O=S1(=O)C[C@@H]2[C@H](C1)N(S(=O)(=O)N1CCCC1)CCN2Cc1ccccc1`, the cytotoxicity at 10 µM is -2.59%.
Turning to `O=C(c1ccsc1)N1CCC(Nc2cccnn2)CC1`, the cytotoxicity at 10 µM was -7.58%.
The figure for `Cc1ncsc1C(=O)NCCNC(=O)Cc1cccc(F)c1` is -0.0716%; for `CCOc1cc(C)nc(N2CCN(C(=O)Cn3cc(C)cn3)CC2)n1` it is -5.43%.
For the compound `Cc1nc(C2CCCN2C(=O)CCn2cncn2)no1` (centres undefined), the cytotoxicity at 10 µM was -17.8%.
The figure for `Cc1cnn(CC2CN(CC(=O)N(C)Cc3ccsc3)CCO2)c1` (centres undefined) is -10.6%; for `O=C(NCC1CN(c2ncccn2)Cc2nccn2C1)c1cccnc1` (centres undefined) it is -143%; for `CNC(=O)C(C)(C)N1CCC[C@H]1C(=O)NCCN1CCCC1` it is -2.3%.
